Data taken from ChEMBL document CHEMBL5661972, “In vitro biological activity of a novel small-molecule inhibitor of polo-like kinase 1” (Mol Cancer Ther, 2007).
pIC50: −log10 of the molar value.

How the values were obtained:
[1] = tested on: NHDF; assay: Induction of cell cycle arrest in human HDF cells assessed as accumulation of cells at G1 phase at 3 micromol/L incubated for 24 hrs by propidium iodide staining based flow cytometry analysis (reference value: 57.0 %); type: toxicity; details: 3 µM, dose 3 µmol/L
Procedure, shortened: (§1)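 Cells seeded in six-well plates at densities that keep them in log growth (HDF 120,000, 60,000 or 30,000; H460 100,000, 50,000 or 25,000 per well for 24, 48 or 72 h). Treated with 1 or 3 μmol/L. Floating and adherent cells collected, ethanol-fixed, permeabilized with Triton X-100 and stained with propidium iodide. DNA content read by flow cytometry as % singlet cells.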

[2] = tested on: NHDF; assay: Induction of cell cycle arrest in human HDF cells assessed as accumulation of cells at G2-M phase at 1 micromol/L incubated for 24 hrs by propidium iodide staining based flow cytometry analysis (reference value: 22.6 %); type: toxicity; details: 1 µM, dose 1 µmol/L; procedure, shortened: as §1
[3] = tested on: NHDF; assay: Induction of cell cycle arrest in human HDF cells assessed as accumulation of cells at G2-M phase at 3 micromol/L incubated for 48 hrs by propidium iodide staining based flow cytometry analysis (reference value: 14.3 %); type: toxicity; details: 3 µM, dose 3 µmol/L; procedure, shortened: as §1
[4] = tested on: NHDF; assay: Induction of cell cycle arrest in human HDF cells assessed as accumulation of cells at >4N phase at 1 micromol/L incubated for 72 hrs by propidium iodide staining based flow cytometry analysis (reference value: 1.4 %); type: toxicity; details: 1 µM, dose 1 µmol/L; procedure, shortened: as §1
[5] = tested on: NCI-H460; assay: Induction of cell cycle arrest in human NCI-H460 cells assessed as accumulation of cells at >4N phase at 1 micromol/L incubated for 72 hrs by propidium iodide staining based flow cytometry analysis (reference value: 0.9 %); type: functional; details: dose 1 µmol/L, at 1 µM; procedure, shortened: as §1
[6] = target: Platelet-derived growth factor receptor beta (Homo sapiens, UniProt P09619); assay: Inhibition of PDGFR1beta (unknown origin)
[7] = tested on: NCI-H460; assay: Induction of cell cycle arrest in human NCI-H460 cells assessed as accumulation of cells at G2-M phase at 3 micromol/L incubated for 72 hrs by propidium iodide staining based flow cytometry analysis (reference value: 18.2 %); type: functional; details: dose 3 µmol/L
[8] = tested on: NCI-H460; assay: Induction of cell cycle arrest in human NCI-H460 cells assessed as accumulation of cells at >4N phase at 3 micromol/L incubated for 72 hrs by propidium iodide staining based flow cytometry analysis (reference value: 0.9 %); type: functional; details: dose 3 µmol/L, at 3 µM; procedure, shortened: as §1
[9] = tested on: MES-SA; assay: Antiproliferative activity against human MES-SA cells assessed as inhibition of cell growth; type: functional, cell-based
Procedure, shortened: (§2)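 Cells grown 3 days in 96-well plates, seeded so vehicle controls stay in log growth (MES-SA/DX5 7,000, MES-SA 6,000, HDF 5,000 per well). Exposed to 3-fold dilutions, 30–0.00152 μmol/L, in medium with 5% FBS, 50 μg/mL gentamicin and 0.3% (v/v) DMSO. HDF medium was low-glucose DMEM; MES-SA lines used McCoy's 5A.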

[10] = Cytotoxicity against human HDF cells assessed as inhibition of cell growth; type: toxicity, cell-based; details: HDF cells (NHDF, human dermal fibroblasts); procedure, shortened: as §2
[11] = tested on: NCI-H460; assay: Induction of cell cycle arrest in human NCI-H460 cells assessed as accumulation of cells at Sub-2N phase at 3 micromol/L incubated for 48 hrs by propidium iodide staining based flow cytometry analysis (reference value: 2.5 %); type: functional; details: dose 3 µmol/L, at 3 µM
[12] = tested on: NCI-H460; assay: Induction of cell cycle arrest in human NCI-H460 cells assessed as accumulation of cells at G1 phase at 3 micromol/L incubated for 48 hrs by propidium iodide staining based flow cytometry analysis (reference value: 50.9 %); type: functional; details: dose 3 µmol/L, at 3 µM
[13] = tested on: NCI-H460; assay: Induction of cell cycle arrest in human NCI-H460 cells assessed as accumulation of cells at Sub-2N phase at 1 micromol/L incubated for 24 hrs by propidium iodide staining based flow cytometry analysis (reference value: 4.0 %); type: functional; details: dose 1 µmol/L, at 1 µM
[14] = tested on: NCI-H460; assay: Induction of cell cycle arrest in human NCI-H460 cells assessed as accumulation of cells at G2-M phase at 3 micromol/L incubated for 24 hrs by propidium iodide staining based flow cytometry analysis (reference value: 19.8 %); type: functional; details: dose 3 µmol/L, at 3 µM
[15] = tested on: NCI-H460; assay: Induction of cell cycle arrest in human NCI-H460 cells assessed as accumulation of cells at Sub-2N phase at 1 micromol/L incubated for 48 hrs by propidium iodide staining based flow cytometry analysis (reference value: 2.5 %); type: functional; details: dose 1 µmol/L, at 1 µM
[16] = tested on: NHDF; assay: Induction of cell cycle arrest in human HDF cells assessed as accumulation of cells at >4N phase at 3 micromol/L incubated for 72 hrs by propidium iodide staining based flow cytometry analysis (reference value: 1.4 %); type: toxicity; details: 3 µM, dose 3 µmol/L; procedure, shortened: as §1
[17] = tested on: NCI-H460; assay: Induction of cell cycle arrest in human NCI-H460 cells assessed as accumulation of cells at G2-M phase at 1 micromol/L incubated for 48 hrs by propidium iodide staining based flow cytometry analysis (reference value: 22.5 %); type: functional; details: dose 1 µmol/L, at 1 µM
[18] = tested on: NCI-H460; assay: Induction of cell cycle arrest in human NCI-H460 cells assessed as accumulation of cells at >4N phase at 3 micromol/L incubated for 48 hrs by propidium iodide staining based flow cytometry analysis (reference value: 0.9 %); type: functional; details: dose 3 µmol/L, at 3 µM; procedure, shortened: as §1
[19] = Selectivity ratio of IC50 for cytotoxicity against human HDF cells to IC50 for antiproliferative activity against human RKO cells; type: toxicity, cell-based; details: HDF cells versus RKO cells, read-out: Ratio IC50
[20] = tested on: NCI-H460; assay: Induction of cell cycle arrest in human NCI-H460 cells assessed as accumulation of cells at G2-M phase at 3 micromol/L incubated for 48 hrs by propidium iodide staining based flow cytometry analysis (reference value: 22.5 %); type: functional; details: dose 3 µmol/L, at 3 µM
[21] = tested on: MES-SA; assay: Antiproliferative activity against DX5 resistant human MES-SA cells assessed as inhibition of cell growth; type: functional, cell-based; procedure, shortened: as §2
[22] = tested on: NHDF; assay: Induction of cell cycle arrest in human HDF cells assessed as accumulation of cells at >4N phase at 3 micromol/L incubated for 24 hrs by propidium iodide staining based flow cytometry analysis (reference value: 2.4 %); type: toxicity; details: 3 µM, dose 3 µmol/L; procedure, shortened: as §1
[23] = tested on: NCI-H460; assay: Induction of cell cycle arrest in human NCI-H460 cells assessed as accumulation of cells at S phase at 1 micromol/L incubated for 24 hrs by propidium iodide staining based flow cytometry analysis (reference value: 23.2 %); type: functional; details: dose 1 µmol/L, at 1 µM
[24] = tested on: NCI-H460; assay: Induction of cell cycle arrest in human NCI-H460 cells assessed as accumulation of cells at Sub-2N phase at 3 micromol/L incubated for 24 hrs by propidium iodide staining based flow cytometry analysis (reference value: 4.0 %); type: functional; details: dose 3 µmol/L, at 3 µM
[25] = target: Mitogen-activated protein kinase 11 (Homo sapiens, UniProt Q15759); assay: Inhibition of p38beta (unknown origin)
[26] = tested on: NHDF; assay: Induction of cell cycle arrest in human HDF cells assessed as accumulation of cells at >4N phase at 3 micromol/L incubated for 48 hrs by propidium iodide staining based flow cytometry analysis (reference value: 3.0 %); type: toxicity; details: 3 µM, dose 3 µmol/L; procedure, shortened: as §1
[27] = tested on: NHDF; assay: Induction of cell cycle arrest in human HDF cells assessed as accumulation of cells at G2-M phase at 1 micromol/L incubated for 72 hrs by propidium iodide staining based flow cytometry analysis (reference value: 8.2 %); type: toxicity; details: 1 µM, dose 1 µmol/L; procedure, shortened: as §1
[28] = tested on: NCI-H460; assay: Induction of cell cycle arrest in human NCI-H460 cells assessed as accumulation of cells at G1 phase at 1 micromol/L incubated for 48 hrs by propidium iodide staining based flow cytometry analysis (reference value: 50.9 %); type: functional; details: dose 1 µmol/L, at 1 µM; procedure, shortened: as §1
[29] = tested on: NHDF; assay: Induction of cell cycle arrest in human HDF cells assessed as accumulation of cells at S phase at 3 micromol/L incubated for 72 hrs by propidium iodide staining based flow cytometry analysis (reference value: 3.6 %); type: toxicity; details: 3 µM, dose 3 µmol/L; procedure, shortened: as §1

Mitogen-activated protein kinase 11, sequence (Q15759 whole entry): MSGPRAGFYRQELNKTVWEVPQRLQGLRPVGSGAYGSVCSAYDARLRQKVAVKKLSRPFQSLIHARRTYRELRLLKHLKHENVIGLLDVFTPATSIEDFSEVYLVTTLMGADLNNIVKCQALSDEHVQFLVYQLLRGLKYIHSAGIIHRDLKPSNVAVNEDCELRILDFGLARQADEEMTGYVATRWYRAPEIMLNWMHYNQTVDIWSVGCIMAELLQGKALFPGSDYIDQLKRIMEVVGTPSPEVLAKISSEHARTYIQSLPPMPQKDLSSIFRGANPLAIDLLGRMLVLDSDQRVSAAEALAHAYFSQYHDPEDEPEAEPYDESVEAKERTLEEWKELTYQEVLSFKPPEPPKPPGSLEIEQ
Platelet-derived growth factor receptor beta, sequence (P09619 whole entry): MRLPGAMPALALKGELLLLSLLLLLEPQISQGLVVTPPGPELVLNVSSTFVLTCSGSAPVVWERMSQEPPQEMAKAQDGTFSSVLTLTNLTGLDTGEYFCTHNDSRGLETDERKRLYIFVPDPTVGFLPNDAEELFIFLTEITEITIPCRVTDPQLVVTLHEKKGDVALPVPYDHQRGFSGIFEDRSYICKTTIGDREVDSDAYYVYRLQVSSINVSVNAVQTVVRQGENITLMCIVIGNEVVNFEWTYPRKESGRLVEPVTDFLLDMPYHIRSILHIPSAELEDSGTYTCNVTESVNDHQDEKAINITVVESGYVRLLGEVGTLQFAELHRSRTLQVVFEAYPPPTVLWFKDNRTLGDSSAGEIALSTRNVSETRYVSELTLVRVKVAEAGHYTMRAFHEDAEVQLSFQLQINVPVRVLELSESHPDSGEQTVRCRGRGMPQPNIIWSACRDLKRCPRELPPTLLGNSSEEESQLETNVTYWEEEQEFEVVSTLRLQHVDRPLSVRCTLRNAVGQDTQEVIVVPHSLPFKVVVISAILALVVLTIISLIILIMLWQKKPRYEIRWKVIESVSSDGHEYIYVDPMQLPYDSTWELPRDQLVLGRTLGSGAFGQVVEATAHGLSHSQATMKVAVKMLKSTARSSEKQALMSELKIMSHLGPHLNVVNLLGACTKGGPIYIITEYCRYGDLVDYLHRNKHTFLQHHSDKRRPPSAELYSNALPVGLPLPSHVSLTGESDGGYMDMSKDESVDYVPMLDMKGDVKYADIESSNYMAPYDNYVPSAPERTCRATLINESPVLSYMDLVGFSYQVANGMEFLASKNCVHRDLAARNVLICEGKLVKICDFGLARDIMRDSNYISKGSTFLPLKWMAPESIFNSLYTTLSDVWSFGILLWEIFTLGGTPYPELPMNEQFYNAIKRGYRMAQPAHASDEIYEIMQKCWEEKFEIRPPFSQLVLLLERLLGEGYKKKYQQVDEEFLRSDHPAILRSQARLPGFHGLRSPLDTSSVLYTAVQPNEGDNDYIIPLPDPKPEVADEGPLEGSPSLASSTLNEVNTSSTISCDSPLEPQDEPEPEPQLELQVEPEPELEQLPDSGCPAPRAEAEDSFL

- pIC50 [6]: 6.80
- pIC50 [25]: < 5.00
SMILES: COc1cc2ncn(-c3cc(OCc4ccccc4C(F)(F)F)c(C(N)=O)s3)c2cc1OC [GW843682X]
- Activity [1]: 21.1%
- Activity [2]: 27.6%
- Activity [3]: 61.2%
- Activity [4]: 3.5%
- Activity [5]: 58.6%
- Activity [7]: 4.7%
- Activity [8]: 51%
- pIC50 [9]: 6.68
- pIC50 [10]: 5.21
- Activity [11]: 20.3%
- Activity [12]: 7.5%
- Activity [13]: 11.6%
- Activity [14]: 37.7%
- Activity [15]: 14.4%
- Activity [16]: 19.1%
- Activity [17]: 11.2%
- Activity [18]: 35.9%
- selectivity ratio [19]: > 10
- Activity [20]: 14.4%
- pIC50 [21]: 6.68
- Activity [22]: 6%
- Activity [23]: 18.2%
- Activity [24]: 24.1%
- Activity [26]: 11.2%
- Activity [27]: 21.6%
- Activity [28]: 8.9%
- Activity [29]: 8%
